Assay [1] can be described thus: Antiproliferative effect was determined on CD81 enriched cell lines for binding and activation of the CD81 receptor. It counts as functional, Rattus norvegicus. The method, boiled down: (§1)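 Primary rat pup astrocytes (CD81-enriched, 4-8 days postpartum) and C6 glioma (CD81-deficient) were run in parallel, seeded at 3 × 10³ and 10³ cells/well. Compounds at 0.1-10 µM were given in 2% FCS-BME (0.05% DMSO final) for 4 days at 37 °C, 5% CO₂. Cells were formaldehyde-fixed and cresyl violet-stained (pH 3.7), with A560 read-out. % survival is relative to untreated wells, from 3 experiments × 4 wells.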

Assay [2] is described as follows: Nonspecific cytotoxicity at the specified concentration. It counts as functional.
The next assay is filed under the species Rattus norvegicus. The assay is described as follows: Concentration showing a non-astrocyte selective antiproliferative effect was determined. Format: functional. In outline:
as §1

Assay [3] can be described thus: Tested for greatest astrocyte-selective antiproliferative character at concentration of 5 uM. It counts as functional. In outline:
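Rat pup primary astrocytes (CD81-enriched, 4-8 days postpartum) and C6 glioma cells run in parallel, seeded at 3 × 10³ and 10³ per well. Incubated with compound for 4 days at 37 °C, 5% CO₂, final DMSO 0.05%. Fixed in formaldehyde, stained with cresyl violet, dye eluted in acetic acid, A560 read. % survival = treated/untreated ×100. Three experiments, four wells each.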

This is an account of results in ChEMBL document CHEMBL1144894, “Synthesis of 1-boraadamantaneamine derivatives with selective astrocyte vs C6 glioma antiproliferative activity. A novel class of anti-hepatitis C agents with potential to bind CD81” (2003).

`OCC[NH2+][B-]12CC3CC(CC(C3)C1)C2`: the Antiproliferative effect in assay [1] was found to be 10 µM. In assay [2], this compound registered a Cytotoxicity above 10 µM.

Compound `CC(C)C[C@H](NC(=O)C12CC3CC(CC(C3)C1)C2)C(=O)O` registered an Antiproliferative effect in assay [1] of 10 µM. Further, the Cytotoxicity in assay [2] is above 10 µM.

Take `O=C(NC12CC3CC(CC(C3)C1)C2)C12CC3CC(CC(C3)C1)C2`: in the assay listed under Rattus norvegicus, the Concentration amounted to 10 µM.

In assay [3], `O=C(O)[C@H](Cc1ccccc1)NC(=O)C12CC3CC(CC(C3)C1)C2` yielded a Cell survival of 82%. In assay [1], the Antiproliferative effect was 10 µM. In assay [2], this compound came in with a Cytotoxicity above 10 µM.

`COC(=O)[C@H](Cc1ccccc1)NC(=O)C12CC3CC(CC(C3)C1)C2` returned an Antiproliferative effect in assay [1] of 10 µM. Also, in assay [2], the Cytotoxicity was above 10 µM.

`COC(=O)[C@H](CC(C)C)NC(=O)C12CC3CC(CC(C3)C1)C2` showed a Concentration in the assay filed under Rattus norvegicus of 10 µM.

The compound `C1C2CC3CC1CC(NC14CC5CC(CC(C5)C1)C4)(C2)C3` returned a Concentration in the assay filed under Rattus norvegicus of 10 µM.

In turn, `COC(=O)[C@H](Cc1ccccc1)[NH2+][B-]12CC3CC(CC(C3)C1)C2` yielded an Antiproliferative effect in assay [1] of 10 µM. In assay [2], the Cytotoxicity is above 10 µM.

Regarding `COC(=O)[C@H](CS)[NH2+][B-]12CC3CC(CC(C3)C1)C2`, the Concentration in the assay filed under Rattus norvegicus was 10 µM.

Compound `C1C2CC3CC1C[B-]([NH2+]C14CC5CC(CC(C5)C1)C4)(C2)C3` came in with a Concentration in the assay listed under Rattus norvegicus of 10 µM.

Turning to `COC(=O)[C@H](CC(C)C)[NH2+][B-]12CC3CC(CC(C3)C1)C2`, the Antiproliferative effect in assay [1] is 10 µM. In addition, the Cytotoxicity in assay [2] is above 10 µM.
